Article PMC6146057 (ACS chemical neuroscience, 2018)

How the values were obtained:
rat M1 = biological target: T1, rat M1 (Rattus norvegicus, UniProt P08482); assay: Calcium mobilization assay, rat M1 cell line; format: cell-based
T1 sequence (P08482 1-460): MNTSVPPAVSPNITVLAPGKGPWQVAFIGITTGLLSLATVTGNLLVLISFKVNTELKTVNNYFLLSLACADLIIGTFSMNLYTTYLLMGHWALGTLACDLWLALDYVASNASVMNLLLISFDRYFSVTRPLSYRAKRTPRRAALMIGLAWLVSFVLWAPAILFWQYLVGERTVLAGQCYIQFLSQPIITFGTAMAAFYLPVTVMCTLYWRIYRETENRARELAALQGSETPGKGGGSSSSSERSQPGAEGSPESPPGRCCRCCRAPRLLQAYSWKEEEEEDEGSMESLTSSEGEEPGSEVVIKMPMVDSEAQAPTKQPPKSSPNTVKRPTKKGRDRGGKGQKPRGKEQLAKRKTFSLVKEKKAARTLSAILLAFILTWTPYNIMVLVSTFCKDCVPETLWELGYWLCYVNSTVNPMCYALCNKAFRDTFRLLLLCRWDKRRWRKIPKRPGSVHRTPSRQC
Summary of the method: (§1)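 Muscarinic receptor-expressing CHO cells were plated at 20,000 cells/well in medium without G418 the day before. They were loaded with 1.15 μM Fluo-4 AM for 45 min at 37 °C in HBSS with 20 mM HEPES and 2.5 mM probenecid. Test compound (10-point 1:3 series, top final 30 μM) was added for 2.5 min, then EC20 ACh for 1 min. Calcium flux was fitted with a four-parameter logistic curve.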

human M2–M5 = assay: Calcium mobilization selectivity, human M2–M5; format: cell-based; details: Figure 4A
Summary of the method: as §1

rat M2-M5 = assay: Calcium mobilization selectivity, rat M2-M5; format: cell-based; details: Figure 4B
Summary of the method: as §1

mice [1] = assay: High dose phenotypic mouse seizure liability screen; format: in vivo; details: 100 mg/kg i.p., up to 3 h
[2] = tested on: layer V medial prefrontal cortex fEPSPs; assay: Extracellular field electrophysiology in layer V prelimbic mPFC slices; design: species or system mouse
Summary of the method: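 Coronal prelimbic slices (400 μm) recovered in NMDG-HEPES solution (pH 7.3) for 8–10 min at 32 °C, then were perfused with ACSF at 2 mL/min and 30–32 °C. Layer V fEPSPs were evoked from layers II–III (200 μs, 0.05 Hz) or optically in ChR2-injected mice. Compound alone was bath-applied for 20 min. Alternatively, 10 μM compound was applied for 10 min, then with 3 μM OxoM for 10 min. Slope was measured 46–50 min after washout.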

[3] = Rat brain homogenate binding; format: in vitro ADME
cytochrome P450 3A4 = cytochrome P450 3A4 (Homo sapiens, UniProt P08684); assay: CYP450 inhibition in human liver microsomes, 3A4; format: in vitro ADME
Chain of cytochrome P450 3A4 (P08684 whole entry): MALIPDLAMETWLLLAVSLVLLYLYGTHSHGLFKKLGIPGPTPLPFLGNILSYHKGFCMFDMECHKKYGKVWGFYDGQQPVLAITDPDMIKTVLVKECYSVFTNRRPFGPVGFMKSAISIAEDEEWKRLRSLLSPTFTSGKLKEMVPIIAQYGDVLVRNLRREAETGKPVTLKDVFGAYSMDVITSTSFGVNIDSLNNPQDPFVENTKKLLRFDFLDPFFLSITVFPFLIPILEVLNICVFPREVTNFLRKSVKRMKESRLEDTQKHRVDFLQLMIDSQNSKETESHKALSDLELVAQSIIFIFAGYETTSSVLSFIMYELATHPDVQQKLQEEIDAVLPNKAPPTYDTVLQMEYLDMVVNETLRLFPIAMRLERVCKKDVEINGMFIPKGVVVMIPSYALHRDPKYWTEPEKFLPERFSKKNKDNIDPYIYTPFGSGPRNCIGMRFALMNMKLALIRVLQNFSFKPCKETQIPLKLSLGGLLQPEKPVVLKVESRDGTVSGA

cytochrome P450 1A2 = biological target: T2, cytochrome P450 1A2 (Homo sapiens, UniProt P05177); assay: CYP450 inhibition in human liver microsomes, 1A2; format: in vitro ADME
T2 sequence (P05177 1-516): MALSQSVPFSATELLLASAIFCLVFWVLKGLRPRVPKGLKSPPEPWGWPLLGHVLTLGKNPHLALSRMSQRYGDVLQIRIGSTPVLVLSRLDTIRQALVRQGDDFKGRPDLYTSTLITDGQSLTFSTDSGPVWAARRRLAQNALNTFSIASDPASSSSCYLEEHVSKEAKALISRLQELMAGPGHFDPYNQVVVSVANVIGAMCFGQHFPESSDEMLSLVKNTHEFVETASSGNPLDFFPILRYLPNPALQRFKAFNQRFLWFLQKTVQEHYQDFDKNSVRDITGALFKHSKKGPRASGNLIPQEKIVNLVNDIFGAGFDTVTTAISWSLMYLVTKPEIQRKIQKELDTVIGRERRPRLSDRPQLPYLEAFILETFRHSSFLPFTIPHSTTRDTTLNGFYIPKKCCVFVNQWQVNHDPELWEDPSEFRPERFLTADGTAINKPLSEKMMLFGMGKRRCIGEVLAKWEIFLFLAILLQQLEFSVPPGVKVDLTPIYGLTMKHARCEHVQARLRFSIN

cytochrome P450 2C9 = cytochrome P450 2C9 (Homo sapiens, UniProt P11712); assay: CYP450 inhibition in human liver microsomes, 2C9; format: in vitro ADME
Chain of cytochrome P450 2C9 (P11712 whole entry): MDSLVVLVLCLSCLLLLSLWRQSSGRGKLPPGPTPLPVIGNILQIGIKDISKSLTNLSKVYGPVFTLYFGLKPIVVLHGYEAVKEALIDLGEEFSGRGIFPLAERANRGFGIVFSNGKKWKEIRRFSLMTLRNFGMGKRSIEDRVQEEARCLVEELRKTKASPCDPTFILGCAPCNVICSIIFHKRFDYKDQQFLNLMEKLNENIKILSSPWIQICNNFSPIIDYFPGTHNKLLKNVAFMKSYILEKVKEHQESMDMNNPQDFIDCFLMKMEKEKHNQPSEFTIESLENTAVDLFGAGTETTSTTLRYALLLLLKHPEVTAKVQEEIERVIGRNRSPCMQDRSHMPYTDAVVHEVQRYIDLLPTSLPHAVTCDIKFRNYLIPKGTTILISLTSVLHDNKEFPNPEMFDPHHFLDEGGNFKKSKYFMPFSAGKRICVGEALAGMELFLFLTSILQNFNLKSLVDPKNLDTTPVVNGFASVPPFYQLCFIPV

cytochrome P450 2D6 = cytochrome P450 2D6 (Homo sapiens, UniProt P10635); assay: CYP450 inhibition in human liver microsomes, 2D6; format: in vitro ADME
Chain of cytochrome P450 2D6 (P10635 whole entry): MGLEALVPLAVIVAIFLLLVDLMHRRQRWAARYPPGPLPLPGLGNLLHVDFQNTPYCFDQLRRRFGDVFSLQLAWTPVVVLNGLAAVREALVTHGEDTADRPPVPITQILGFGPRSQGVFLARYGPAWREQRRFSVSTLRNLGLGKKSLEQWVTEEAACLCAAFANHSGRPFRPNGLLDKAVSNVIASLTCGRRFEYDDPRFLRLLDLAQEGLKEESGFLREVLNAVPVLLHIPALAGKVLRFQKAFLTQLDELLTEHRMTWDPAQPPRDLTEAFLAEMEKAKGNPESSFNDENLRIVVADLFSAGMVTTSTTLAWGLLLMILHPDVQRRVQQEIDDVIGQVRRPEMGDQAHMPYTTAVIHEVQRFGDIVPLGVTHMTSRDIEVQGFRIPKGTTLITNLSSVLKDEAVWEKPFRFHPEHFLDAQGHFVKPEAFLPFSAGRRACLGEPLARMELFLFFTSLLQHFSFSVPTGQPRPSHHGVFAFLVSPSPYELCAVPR

[4] = Rat PK IV/PO crossover study; format: in vivo
Summary of the method: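 Male Sprague–Dawley rats with carotid and jugular cannulae (n = 2) were dosed IV at 1.0 mg/kg in 10% EtOH, 50% PEG 400 and 40% saline. For oral dosing, fasted rats received 3 mg/kg by gavage as a microsuspension in 30% Captisol. Carotid blood was sampled from 0.117 to 24 h, and EDTA plasma was analysed by LC/MS/MS. Parameters came from noncompartmental analysis.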

mice [5] = assay: Modified Irwin Toxicology Battery in mice; format: in vivo, mouse; details: 100 mg/kg i.p.
rats = assay: Modified Irwin Toxicology Battery in rats; format: in vivo, rat; details: 56.6 mg/kg i.p.
Summary of the method: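 Rats received vehicle or test compound at 56.6 mg/kg i.p. in 10% Tween 80 (2 mL/kg; n = 3) after baseline assessment. A blinded observer scored autonomic and somatomotor parameters at 15, 30, 60, 180 and […].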

O=C(N[C@H]1CCCC[C@@H]1O)[C@H]1CN(Cc2ccc(-n3cccn3)cc2)c2ccccc2O1 [VU0486846, (2R)-N-[(1S,2S)-2-Hydroxycyclohexyl]-4-[(4-pyrazol-1-ylphenyl)-methyl]-2,3-dihydro-1,4-benzoxazine-2-carboxamide]
EC50 (rat M1; M1 PAM pEC50, rat M1 cell line, high expression): 0.234 µM
EC50 (rat M1; M1 agonist activity EC50, rat M1 cell line, compound alone): 5.6 µM
EC50 (rat M1; M1 agonist activity pEC50, rat M1 cell line, compound alone): 5.37 µM
EC50 (rat M1; Rat M1 CRC EC50, Figure 4B): 0.253 µM
M1 agonist activity, % ACh (rat M1; rat M1 cell line, compound alone): 26 ± 6 % ACh
M1 PAM efficacy, % ACh Max (rat M1; rat M1 cell line, high expression): 83 ± 1 % ACh Max
Activity at human M2–M5 (selectivity) (human M2–M5): highly selective
Activity at human M2–M5 (selectivity) (human M2–M5; listed as 16): inactive
Activity at rat M2–M5 (selectivity) (rat M2-M5): highly selective
Activity at rat M2–M5 (selectivity) (rat M2-M5; listed as 16): inactive
Seizure liability (mice [1]): devoid of seizure liability
Magnitude of LTD, PAM + CCh vs CCh alone ([2]; 3 μM VU0486846 + 10 μM CCh, electrically evoked, p < 0.05): significant increase in the magnitude of LTD
Change in fEPSP slope, compound alone (agonist activity in PFC) ([2]; 3 μM bath application 20 min, electrically evoked layer V fEPSPs): no significant change
Magnitude of LTD, PAM + OxoM vs OxoM alone ([2]; 10 μM VU0486846 + 3 μM OxoM, optically evoked, p < 0.05): significantly enhanced
fraction unbound [3]: 0.03
IC50 (cytochrome P450 3A4): 5 µM
IC50 (cytochrome P450 1A2): > 30 µM
IC50 (cytochrome P450 2C9): 18.8 µM
IC50 (cytochrome P450 2D6): 29.8 µM
half-life ([4]; male, Sprague-Dawley, rat, plasma): 1.2 h
Vd ([4]; male, Sprague-Dawley, rat, plasma, intravenous, 1 mg/kg): 1.8 L/kg
clearance ([4]; male, Sprague-Dawley, rat, plasma, iv, 1 mg/kg): 89 mL/min/kg
bioavailability ([4]; male, Sprague-Dawley, rat, plasma, po, 3 mg/kg): 95.9%
Adverse events or cholinergic side effects in PK study ([4]; rat PK study): No adverse events or cholinergic side effects
free brain levels (mice [5]): 342 nM
free plasma levels (mice [5]): 2000 nM
total brain levels (mice [5]): 12.2 µM
total plasma levels (mice [5]): 18.2 µM
Cholinergic side effects or adverse effects (mice [5]; 3 h evaluation period): did not produce any cholinergic side effects or pronounced adverse effects
free brain levels (rats): 32 nM
free terminal plasma exposure (rats): 489 nM
total brain levels (rats): 1.15 µM
total terminal plasma exposure (rats): 4.4 µM
Cholinergic side effects or adverse effects (rats; 3 h evaluation period): did not produce any cholinergic side effects or pronounced adverse effects
